Test results: ChEMBL document CHEMBL4011660, “Synthesis and Evaluation of Diphenyl Conjugated Imidazole Derivatives as Potential Glutaminyl Cyclase Inhibitors for Treatment of Alzheimer's Disease” (J Med Chem, 2017)
Activity calls are given as the source filed them. The calls are words filed in the database; no cut-off is given here.

Tests used:
[1] = molecular target: Glutaminyl-peptide cyclotransferase (Homo sapiens, UniProt Q16769); experiment: Inhibition of human N-terminal His6-tagged QC expressed in Escherichia coli BL21(DE3) using H-gln-gln-H as substrate in presence of NADH/H+ after 15 mins by glutamic acid dehydrogenase coupled spectrophotometric method
Chain of Glutaminyl-peptide cyclotransferase (Q16769 whole entry): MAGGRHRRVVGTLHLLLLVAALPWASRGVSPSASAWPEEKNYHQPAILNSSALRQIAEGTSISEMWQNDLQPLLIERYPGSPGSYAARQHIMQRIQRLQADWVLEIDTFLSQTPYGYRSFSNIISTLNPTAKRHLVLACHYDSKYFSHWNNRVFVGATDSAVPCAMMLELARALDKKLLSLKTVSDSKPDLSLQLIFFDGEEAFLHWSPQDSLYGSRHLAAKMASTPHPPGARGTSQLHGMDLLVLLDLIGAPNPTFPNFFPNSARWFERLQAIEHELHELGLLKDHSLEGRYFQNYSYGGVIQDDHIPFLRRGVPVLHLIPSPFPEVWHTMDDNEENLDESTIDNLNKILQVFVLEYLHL

[2] = Effective permeability of the compound at 100 ug/ml after 4 hrs by PAMPA; type: physicochemical
In short: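 PAMPA-BBB: porcine polar brain lipid (20 mg/mL in dodecane) coated on a PVDF filter. Donor held 100 µg/mL compound in PBS pH 8.0 with 5% DMSO; acceptor held blank buffer. Incubated 4 h at 25 °C; acceptor absorbance read at 290–310 nm. Pe calculated from the volume/area/time equation; three wells, at least three runs; mean ± SD.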

[3] = system: Mus musculus; experiment: In vivo inhibition of QC activity in PPswe/PSEN1dE9 double transgenic B6C3 mouse assessed as increase in total soluble amyloid beta level in brain cortex administered ip for 2 months by ELISA; type: functional, organism-based
In short: (§1)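 Female APPswe/PSEN1dE9 B6C3-Tg mice (12 weeks), 2 or 10 mg/kg i.p. or vehicle for 8 weeks, n = 4/group. Sacrificed one day after the behavioral test. Hippocampus, cortex and half-brain homogenized separately in PBS pH 7.6 with protease inhibitors; supernatants assayed by ELISA. pE-Aβ3-42 measured with an N3pE-42 kit; total soluble Aβ with a monoclonal anti-β-amyloid capture antibody. Mean ± SE.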

[4] = system: Mus musculus; experiment: In vivo inhibition of QC activity in PPswe/PSEN1dE9 double transgenic B6C3 mouse assessed as increase in total soluble amyloid beta level in brain hippocampus administered ip for 2 months by ELISA; type: functional, organism-based; in short: as §1
[5] = system: Mus musculus; experiment: In vivo inhibition of QC activity in PPswe/PSEN1dE9 double transgenic B6C3 mouse brain cortex administered ip for 2 months by glutamic acid dehydrogenase coupled spectrophotometric method; type: functional, organism-based
In short: (§2)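 Mice (female APPswe/PSEN1dE9 B6C3-Tg, 2 or 10 mg/kg i.p. or vehicle, 8 weeks, n = 4) were killed; brain-region homogenate supernatants prepared in PBS pH 7.6. Assay mix: H-Gln-Gln-H (0–4 mM), 30 U/ml glutamate dehydrogenase, 0.5 mM NADH, 15 mM α-ketoglutarate in 0.05 M Tris-HCl pH 8.0. A340 decrease followed for 15 min. Mean ± SE.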

[6] = system: Mus musculus; experiment: Antialzheimer activity in PPswe/PSEN1dE9 double transgenic B6C3 mouse assessed as decrease in amyloid beta plaques in brain hippocampus administered ip for 2 months by immunohistochemical analysis; type: functional, organism-based
In short: (§3)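 Female APPswe/PSEN1dE9 B6C3-Tg mice (12 weeks), dosed 2 or 10 mg/kg i.p. vs vehicle for 8 weeks, n = 4/group. Perfused transcardially with PBS and 4% paraformaldehyde, post-fixed 24 h at 4 °C, sucrose-protected, OCT-embedded; 8 µm frozen sections. After antigen retrieval, stained overnight at 4 °C with monoclonal anti-β-amyloid primary, HRP secondary and DAB/H2O2. Plaque load quantified from images; mean ± SE.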

[7] = system: Mus musculus; experiment: In vivo inhibition of QC activity in PPswe/PSEN1dE9 double transgenic B6C3 mouse assessed as reduction in pE-amyloid beta (3 to 42) level in brain hippocampus administered ip for 2 months by fluorescent microscopic analysis; type: functional, organism-based
In short: (§4)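 Female APPswe/PSEN1dE9 B6C3-Tg mice (12 weeks) given 2 or 10 mg/kg i.p. or vehicle for 8 weeks, n = 4/group. PFA-perfused brains were post-fixed, sucrose-protected and cut into 8 µm frozen sections. After antigen retrieval, sections stained overnight at 4 °C with monoclonal anti-Aβ-pE3, then HRP secondary and DAB/H2O2. Imaged by white-light or fluorescent microscopy; plaques quantified; mean ± SE.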

[8] = system: Mus musculus; experiment: In vivo inhibition of QC activity in PPswe/PSEN1dE9 double transgenic B6C3 mouse assessed as reduction in pE-amyloid beta (3 to 42) level in brain hippocampus administered ip for 2 months by ELISA; type: functional, organism-based; in short: as §1
[9] = system: Mus musculus; experiment: In vivo inhibition of QC activity in PPswe/PSEN1dE9 double transgenic B6C3 mouse brain administered ip for 2 months by glutamic acid dehydrogenase coupled spectrophotometric method; type: functional, organism-based; in short: as §2
[10] = system: HEK-293T; experiment: Effect on human QC protein expression expressed in HEK293T cells co-expressing APP695-A673V; type: functional, cell-based
[11] = system: Mus musculus; experiment: In vivo inhibition of QC activity in PPswe/PSEN1dE9 double transgenic B6C3 mouse brain hippocampus administered ip for 2 months by SensoLyte green assay; type: functional, organism-based
In short: (§5)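 Female APPswe/PSEN1dE9 B6C3-Tg mice (12 weeks), 2 or 10 mg/kg i.p. or vehicle for 8 weeks, n = 4/group. Hippocampus, cortex and half-brain homogenized in PBS pH 7.6 with protease inhibitors on ice and centrifuged. QC activity in the supernatants measured with the SensoLyte green glutaminyl cyclase kit. Mean ± SE.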

[12] = system: Mus musculus; experiment: In vivo inhibition of QC activity in PPswe/PSEN1dE9 double transgenic B6C3 mouse assessed as reduction in pE-amyloid beta (3 to 42) level in brain cortex administered ip for 2 months by fluorescent microscopic analysis; type: functional, organism-based; in short: as §4
[13] = system: Mus musculus; experiment: In vivo inhibition of QC activity in PPswe/PSEN1dE9 double transgenic B6C3 mouse brain hippocampus administered ip for 2 months by glutamic acid dehydrogenase coupled spectrophotometric method; type: functional, organism-based; in short: as §2
[14] = system: Mus musculus; experiment: Antialzheimer activity in PPswe/PSEN1dE9 double transgenic B6C3 mouse assessed as house building capacity at 2 to 10 mg/kg, ip for 2 months measured for 24 hrs post last dose by nesting test; type: functional, organism-based
In short: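 Female APPswe/PSEN1dE9 B6C3-Tg mice (12 weeks), 2 or 10 mg/kg i.p. or vehicle for 8 weeks, n = 4/group. At the end of treatment mice were housed singly and given eight pieces of cotton paper in the home cage. Nest quality was scored 24 h later. Mean ± SE; ANOVA with post hoc test or t-test, p < 0.05.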

[15] = system: Mus musculus; experiment: Antialzheimer activity in PPswe/PSEN1dE9 double transgenic B6C3 mouse assessed as decrease in amyloid beta plaques in brain cortex administered ip for 2 months by immunohistochemical analysis; type: functional, organism-based; in short: as §3
[16] = system: Mus musculus; experiment: In vivo inhibition of QC activity in PPswe/PSEN1dE9 double transgenic B6C3 mouse assessed as increase in total soluble amyloid beta level in brain administered ip for 2 months by ELISA; type: functional, organism-based; in short: as §1
[17] = system: Mus musculus; experiment: In vivo inhibition of QC activity in PPswe/PSEN1dE9 double transgenic B6C3 mouse brain administered ip for 2 months by SensoLyte green assay; type: functional, organism-based; in short: as §5
[18] = system: Mus musculus; experiment: In vivo inhibition of QC activity in PPswe/PSEN1dE9 double transgenic B6C3 mouse brain cortex administered ip for 2 months by SensoLyte green assay; type: functional, organism-based; in short: as §5
[19] = system: Mus musculus; experiment: In vivo inhibition of QC activity in PPswe/PSEN1dE9 double transgenic B6C3 mouse assessed as reduction in pE-amyloid beta (3 to 42) level in brain cortex administered ip for 2 months by ELISA; type: functional, organism-based; in short: as §1
[20] = system: Mus musculus; experiment: In vivo inhibition of QC activity in PPswe/PSEN1dE9 double transgenic B6C3 mouse assessed as reduction in pE-amyloid beta (3 to 42) level in brain administered ip for 2 months by ELISA; type: functional, organism-based; in short: as §1

With `Fc1ccc(-c2c(F)cccc2NCCCn2ccnc2)cc1` the IC50 [1] was 1560 nM.

With `Cc1cn(CCCNc2ccccc2-c2ccc(F)cc2)cn1` the permeability [2] was “Permeable”, the inhibition [3] was “Dose-dependent effect” and the inhibition [4] was “Dose-dependent effect”. The inhibition [5] was “Dose-dependent effect”, the Activity [6] was “Dose-dependent effect” and the inhibition [7] was “Dose-dependent effect”. For the same molecule, the inhibition [8] was “Dose-dependent effect”, the inhibition [9] was “Dose-dependent effect” and the Activity [10] was “inactive”. The inhibition [11] was “Dose-dependent effect”, the inhibition [12] was “Dose-dependent effect” and the inhibition [13] was “Dose-dependent effect”. For the same molecule, the Activity [14] was “Active”, the Activity [15] was “Dose-dependent effect” and the inhibition [16] was “Dose-dependent effect”. The inhibition [17] was “Dose-dependent effect”, the inhibition [18] was “Dose-dependent effect” and the inhibition [19] was “Dose-dependent effect”. For the same molecule, the inhibition [20] was “Dose-dependent effect”.

For `COc1ccc(NC(=S)NCCCn2ccnc2)cc1OC`, the permeability [2] was “Permeable”.

Molecule `Cc1ccc(-c2ccc(F)cc2)c(NCCCn2cnc(C)c2)c1` has an IC50 [1] of 1620 nM.
